Consider 22 compounds from ChEMBL document CHEMBL1128275, “Amino-substituted 2-[2'-(dimethylamino)ethyl]-1,2-dihydro-3H- dibenz[de,h]isoquinoline-1,3-diones. Synthesis, antitumor activity, and quantitative structure--activity relationship” (J Med Chem, 1995).

Data set [1] is described as follows: Cardiotoxicity was measured by using Neonatal rat heart myocyte assay. Type of data set: toxicity, tissue-based. In outline: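 Neonatal rat heart myocytes in culture, 1 h drug exposure; cytotoxicity taken as the concentration lowering the ATP/protein ratio to 0.5, reported as IC50.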
Another data set concerns OVCAR-3. Description: Anti-tumor activity against human OVCAR-3 ovarian cancer cell lines by using MTT assay. Type of data set: functional, cell-based. In outline: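 Human tumor lines (A375 melanoma; OVCAR-3 ovarian carcinoma resistant to standard drugs) under continuous exposure, read by sulforhodamine B or MTT. Drugs from DMSO stocks diluted in PBS pH 7.4, 10^1–10^-5 μg/mL half-log, DMSO ≤0.1%, 37 °C, 5% CO2. MTT: 6 days then 4 h dye, A570. SRB: 8 days, TCA fixation, 0.4% SRB stain, OD 564 nm. Six wells per concentration; IC50 averaged.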

A short description of data set [2]: Toxicity ratio of quotient of the IC50 in myocytes divided by the average IC50 for three tumor cell lines. The note with it: myocytes and three tumor cell lines; read-out: Toxicity ratio. Type of data set: cell-based. In outline:
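Calculated ratio: myocyte IC50 (neonatal rat heart cells, 1 h exposure, ATP/protein end point) divided by the mean IC50 across A375 melanoma, OVCAR-3 ovarian and sensitive L1210 leukemia cells under continuous exposure.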

For data set [3], the system named is L1210. Description: Antitumor activity against murine L1210 resistant cell line by using MTT assay. Type of data set: functional, cell-based. The note with it: Mus musculus. (In general: Formazan colour is commonly taken as a measure of viable cells.)
The subject of data set [4] is L1210. The data set can be described thus: Anti-tumor activity against murine L1210 sensitive cell line by using MTT assay. The format is functional, cell-based. Conditions: Mus musculus.
In data set [5] the test system is Mus musculus. Description: The percent increase in life span of compound was measured against P388 Leukemia in mice at a dose of 8 mg/kg on days 1,5 and 9. The format is functional. In outline:
(§1)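 Standard NCI protocol: 10^6 freshly harvested P388 cells injected ip into 10 adult male DBA/2J mice on day 0; compound given ip on days 1, 5 and 9; control group of 10 mice given tumor cells and saline on the same days. %ILS = 100 × (treated − control lifespan)/control lifespan, using group median lifespans.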

In data set [6] the test system is WiDr. Description: Activity against resistant cell line of WiDr human colon tumor. Type of data set: functional, cell-based. Summed up: (§2)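 WiDr colon cells, sensitive line and a subline selected for resistance to mitoxantrone; MTT assay with continuous drug exposure. Compounds as hydrochlorides, dissolved in DMSO then serially diluted in PBS pH 7.4, 10^1–10^-5 μg/mL in half-log steps, DMSO ≤0.1% final.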

The subject of data set [7] is Mus musculus. Description: The percent increase in life span of compound was measured against P388 Leukemia in mice at a dose of 10 mg/kg on days 1,5 and 9. Type of data set: functional. Summed up: as §1
The test system of data set [8] is WiDr. Description: Activity against sensitive cell line of WiDr human colon tumor. Type of data set: functional, cell-based. Summed up:
as §2

The test system of data set [9] is Mus musculus. The data set can be described thus: The percent increase in life span of compound was measured against P388 Leukemia cells in mice at a dose of 4 mg/kg on days 1,5 and 9. Type of data set: functional. Summed up: as §1
Data set [10] deals with Mus musculus. Description: The percent increase in life span of compound was measured against P388 Leukemia cells in mice at a dose of 10 mg/kg on days 1,5 and 9. The format is functional. In outline: as §1
Data set [11] deals with Mus musculus. Description: The percent increase in life span of compound was measured against P388 Leukemia in mice at a dose of 15 mg/kg on days 1,5 and 9. Type of data set: functional. In outline:
as §1

Data set [12] deals with Mus musculus. Description: The percent increase in life span of compound was measured against P388 Leukemia cells in mice at a dose of 5 mg/kg on days 1,5 and 9. Type of data set: functional.
For data set [13], the system named is Mus musculus. Description: The percent increase in life span of compound was measured against P388 Leukemia cells in mice at a dose of 4.5 mg/kg on days 1,5 and 9. The format is functional. In outline: as §1
Data set [14] has as its system Mus musculus. The data set can be described thus: The percent increase in life span of compound was measured against P388 Leukemia cells in mice at a dose of 1.6 mg/kg on days 1,5 and 9. The format is functional. Summed up:
as §1

A value given as a limit tells only on which side of the number the result lay.

By IC50 is commonly meant the point on the concentration scale where inhibition reaches its midpoint. Read a low IC50 as greater potency in that assay. In [1], `CC(=O)Nc1ccc2c3c4c(cccc4cc2c1)C(=O)N(CCN(C)C)C3=O` gave a Cardiotoxicity of 0.487 µM. The IC50 in the data set with OVCAR-3 stood at 13 nM; with L1210 [3], 170 nM; in the data set with L1210 [4], 114 nM. Besides, the selectivity ratio in data set [2] turned out to be 7.7.
As to `CN(C)CCN1C(=O)c2c(N)ccc3cc4ccccc4c(c23)C1=O`, the Cardiotoxicity in data set [1] was found to be 0.434 µM. The IC50 in the data set on OVCAR-3 is 12 nM; in the data set with L1210 [3] it was 7.9 nM; with L1210 [4] it was 5.4 nM. The selectivity ratio in data set [2] was 48.
As a reminder, the ILS is the gain in survival time of treated over control animals, in per cent. Read a low ILS as little gain in survival. With `CN(C)CCN1C(=O)c2cccc3cc4ccc(N)cc4c(c23)C1=O`, the Cardiotoxicity in data set [1] was 0.943 µM. This compound gave an ILS at 8 mg/kg in the data set with Mus musculus [5] of 73%. The IC50 turned out to be 20 nM in the data set on OVCAR-3; 18 nM with WiDr [6]; 2.7 nM with L1210 [3]; 5.5 nM in the data set with WiDr [8]; 2.5 nM in the data set with L1210 [4]. Besides, in [2], the selectivity ratio amounted to 34. The compound further showed an ILS at 10 mg/kg in the data set on Mus musculus [7] of 109%. The same compound had an ILS at 4 mg/kg with Mus musculus [9] of 27%.
In data set [1], `CC(=O)Nc1ccc2cc3cccc4c3c(c2c1)C(=O)N(CCN(C)C)C4=O` had a Cardiotoxicity of 7.786 µM. In addition, the IC50 in the data set on OVCAR-3 was found to be 49 nM; with WiDr [6], 50 nM; in the data set with L1210 [3], 219 nM; with WiDr [8], 9 nM; in the data set on L1210 [4], 49 nM. Also, the selectivity ratio in data set [2] came out at 120.
Regarding `CN(C)CCN1C(=O)c2cccc3cc4c(N)cccc4c(c23)C1=O`, in data set [1], the Cardiotoxicity was above 81.3 µM. Also, the IC50 in the data set on OVCAR-3 stood at 9480 nM; in the data set with L1210 [3] it was 6780 nM; in the data set on L1210 [4], 6780 nM. In data set [2], the selectivity ratio is above 6.7.
`CN(C)CCN1C(=O)c2c(NC(=O)C(C)(C)C)ccc3cc4ccccc4c(c23)C1=O` gave a Cardiotoxicity in data set [1] above 24.63 µM. Further, the half-maximal inhibitory concentration (IC50) in the data set on OVCAR-3 was found to be 493 nM; with L1210 [3], 172 nM; in the data set with L1210 [4], 862 nM. For the same compound, in data set [2], the selectivity ratio was above 25.
The corresponding values for `CN(C)CCN1C(=O)c2cccc3cc4cc(N)ccc4c(c23)C1=O` are 0.813 µM, 14 nM, 16 nM, 2.7 nM and 39.
The corresponding values for `CN(C)CCN1C(=O)c2cccc3cc4cccc(N)c4c(c23)C1=O` are 27.1 µM, 1760 nM, 678 nM, 678 nM and 24.
Turning to `CN(C)CCN1C(=O)c2cccc3cc4c([N+](=O)[O-])cccc4c(c23)C1=O`, in data set [1], the Cardiotoxicity came to 0.65 µM. Besides, the results for the IC50 with OVCAR-3, in the data set on L1210 [3] and in the data set with L1210 [4] were 50 nM, 20 nM and 50 nM, respectively. Besides, in data set [2], the selectivity ratio came to 14.
On to `CN(C)CCN1C(=O)c2cccc3cc4cccc([N+](=O)[O-])c4c(c23)C1=O`, for which the Cardiotoxicity in [1] stood at 8.647 µM. Besides, the half-inhibitory concentration (IC50) amounted to 226 nM in the data set on OVCAR-3, 50 nM in the data set on L1210 [3] and 23 nM in the data set with L1210 [4]. The selectivity ratio in data set [2] came out at 80.
With `CN(C)CCN1C(=O)c2cc(N)cc3cc4ccccc4c(c23)C1=O`, the Cardiotoxicity in data set [1] is 1.724 µM. Also, the figures for the IC50 in the data set with OVCAR-3, in the data set on L1210 [3] and in the data set on L1210 [4] were 20 nM, 15 nM and 6.2 nM, respectively. In addition, in [2], the selectivity ratio turned out to be 101.
As for `CC(=O)Nc1cc2c3c(c4ccccc4cc3c1)C(=O)N(CCN(C)C)C2=O`, in data set [1], the Cardiotoxicity amounted to 0.177 µM. For the same compound, the concentration for half-maximal inhibition (IC50) in the data set on OVCAR-3 was found to be 61 nM; in the data set on L1210 [3] it was 73 nM; with L1210 [4], 19 nM. Besides, the selectivity ratio in [2] stood at 3.5.
`CC(=O)Nc1c2ccccc2c2c3c(cccc13)C(=O)N(CCN(C)C)C2=O`: the Cardiotoxicity in [1] was above 24.331 µM. Moreover, the IC50 in the data set with OVCAR-3 was 730 nM; with L1210 [3], 487 nM; in the data set with L1210 [4], 487 nM. Moreover, the selectivity ratio in data set [2] was above 37.
The compound `CC(=O)Nc1ccc2cc3ccccc3c3c2c1C(=O)N(CCN(C)C)C3=O` returned a Cardiotoxicity in data set [1] above 24.331 µM. Besides, the results for the concentration for half-maximal inhibition (IC50) with OVCAR-3, with L1210 [3] and in the data set on L1210 [4] were 608 nM, 560 nM and 608 nM, respectively. For the same compound, the selectivity ratio in [2] is above 33.
In the case of `CC(=O)Nc1cccc2cc3cccc4c3c(c12)C(=O)N(CCN(C)C)C4=O`, the Cardiotoxicity in data set [1] was above 22.5 µM. For the same compound, the figures for the half-inhibitory concentration (IC50) in the data set on OVCAR-3, in the data set with L1210 [3] and with L1210 [4] were 2430 nM, 2430 nM and 243 nM, respectively. In addition, the selectivity ratio in data set [2] was above 13.2.
As for `CN(C)CCN1C(=O)c2cc(NC(=O)C(C)(C)C)cc3cc4ccccc4c(c23)C1=O`, the Cardiotoxicity in data set [1] was 0.662 µM. The half-maximal inhibitory concentration (IC50) with OVCAR-3 is 33 nM; in the data set with L1210 [3], 15 nM; in the data set with L1210 [4], 44 nM. In addition, the selectivity ratio in data set [2] was determined as 9.5.
In the same order, the values of `CN(C)CCN1C(=O)c2cccc3cc4ccc(NC(=O)C(C)(C)C)cc4c(c23)C1=O` are 11.025 µM, 150 nM, 200 nM, 200 nM and 55.
The corresponding values for `CN(C)CCN1C(=O)c2ccc(N)c3cc4ccccc4c(c23)C1=O` are 1.486 µM, 68 nM, 27 nM, 5.4 nM and 20.
In the case of `CN(C)CCN1C(=O)c2cccc3cc(N)cc(c23)C1=O` [AMONAFIDE], the Cardiotoxicity in [1] was 48.4 µM. Moreover, the selectivity ratio in data set [2] is 30. In the data set on Mus musculus [10], this compound registered an ILS at 10 mg/kg of 45%. This compound also displayed an ILS at 15 mg/kg in the data set on Mus musculus [11] of 88%.
`CN(C)CCN1C(=O)c2cccc3cc4ccccc4c(c23)C1=O` [AZONAFIDE] yielded a Cardiotoxicity in data set [1] of 1.983 µM. In the data set with Mus musculus [12], this compound had an increase in lifespan (ILS) at 5 mg/kg of 25%. Besides, the IC50 with WiDr [6] amounted to 15 nM; in the data set on WiDr [8], 10 nM. In addition, the selectivity ratio in data set [2] is 44. In the data set with Mus musculus [7], the increase in life span (ILS) at 10 mg/kg amounted to 63%. This compound also had an increase in life span (ILS) at 15 mg/kg in the data set with Mus musculus [11] of 79%.
`COc1cccc2c1C(=O)c1c(O)c3c(c(O)c1C2=O)C[C@@](O)(C(=O)CO)C[C@@H]3O[C@H]1C[C@H](N)[C@H](O)[C@H](C)O1` [DOXORUBICIN] gave a Cardiotoxicity in data set [1] of 11.064 µM. For the same compound, the IC50 with OVCAR-3 stood at 35 nM; in the data set with L1210 [3], 3880 nM; with L1210 [4] it was 35 nM. The selectivity ratio in [2] came out at 181. Moreover, the increase in lifespan (ILS) at 4.5 mg/kg in the data set with Mus musculus [13] was determined as 113%.
As for `O=C1c2c(O)ccc(O)c2C(=O)c2c(NCCNCCO)ccc(NCCNCCO)c21` [MITOXANTRONE], the ILS at 1.6 mg/kg with Mus musculus [14] was determined as 200%. This compound displayed a Cardiotoxicity in data set [1] of 7.737 µM. The IC50 in the data set on OVCAR-3 is 5.8 nM; in the data set on WiDr [6] it was 1400 nM; in the data set on L1210 [3], 39 nM; in the data set on WiDr [8], 10 nM; in the data set on L1210 [4], 5 nM. For the same compound, the selectivity ratio in data set [2] stood at 387.
